In ChEMBL document CHEMBL1159098, “A new series of flavones, thioflavones, and flavanones as selective monoamine oxidase-B inhibitors” (Bioorg Med Chem, 2010):

What was measured:
[1] = molecular target: T1, Amine oxidase [flavin-containing] A (Homo sapiens, UniProt P21397); test: Inhibition of human recombinant MAOA expressed in BTI-TN-5B1-4 cells at 100 uM by para-tyramine oxidation assay; format: cell-based; settings: for inhibition (INH): human, bti-tn-5b1-4, 100 µM; for inhibition at 100 µM: BTI-TN-5B1-4, human
T1 sequence (P21397 whole entry): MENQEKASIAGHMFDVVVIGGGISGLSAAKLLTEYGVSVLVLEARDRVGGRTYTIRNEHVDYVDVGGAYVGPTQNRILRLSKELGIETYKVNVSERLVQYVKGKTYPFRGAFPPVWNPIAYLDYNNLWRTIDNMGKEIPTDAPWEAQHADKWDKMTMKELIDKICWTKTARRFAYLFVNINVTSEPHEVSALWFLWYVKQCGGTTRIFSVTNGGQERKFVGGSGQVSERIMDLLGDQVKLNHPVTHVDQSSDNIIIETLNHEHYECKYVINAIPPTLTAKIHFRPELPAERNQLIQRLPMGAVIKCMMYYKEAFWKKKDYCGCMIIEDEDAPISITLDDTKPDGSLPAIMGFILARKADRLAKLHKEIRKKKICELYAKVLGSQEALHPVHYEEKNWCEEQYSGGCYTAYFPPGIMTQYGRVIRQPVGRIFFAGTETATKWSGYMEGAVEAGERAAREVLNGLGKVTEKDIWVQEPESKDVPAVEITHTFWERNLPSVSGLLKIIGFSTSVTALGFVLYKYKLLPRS

[2] = molecular target: T2, Amine oxidase [flavin-containing] B (Homo sapiens, UniProt P27338); test: Inhibition of human recombinant MAOB expressed in BTI-TN-5B1-4 cells at 100 uM by para-tyramine oxidation assay; format: cell-based; settings: for inhibition at 100 µM: BTI-TN-5B1-4, human; for inhibition (INH): human, bti-tn-5b1-4, 100 µM
T2 sequence (P27338 whole entry): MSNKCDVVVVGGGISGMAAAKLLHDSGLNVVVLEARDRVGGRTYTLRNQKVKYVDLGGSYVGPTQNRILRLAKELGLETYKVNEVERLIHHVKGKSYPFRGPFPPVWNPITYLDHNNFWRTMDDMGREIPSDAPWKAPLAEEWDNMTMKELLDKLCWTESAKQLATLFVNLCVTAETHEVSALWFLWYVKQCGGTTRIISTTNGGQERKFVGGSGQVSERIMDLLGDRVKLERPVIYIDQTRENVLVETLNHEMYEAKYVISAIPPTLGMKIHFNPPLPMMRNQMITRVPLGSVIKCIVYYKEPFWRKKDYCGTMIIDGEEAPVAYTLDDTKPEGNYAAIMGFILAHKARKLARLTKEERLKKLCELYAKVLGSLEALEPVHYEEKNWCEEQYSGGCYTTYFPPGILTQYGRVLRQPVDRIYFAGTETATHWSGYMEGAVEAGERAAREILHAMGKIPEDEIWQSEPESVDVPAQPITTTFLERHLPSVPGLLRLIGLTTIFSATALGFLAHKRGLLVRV

[3] = molecular target: T2, Amine oxidase [flavin-containing] B; format: cell-based, BTI-TN-5B1-4
Homo sapiens = species on record: Homo sapiens; test: Selectivity for human MAOB over human MAOA
How it was run: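 Selectivity index = IC50(hMAO-A)/IC50(hMAO-B), both from Amplex Red/p-tyramine fluorimetric assays on insect-cell recombinant enzymes.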

[4] = molecular target: T2, Amine oxidase [flavin-containing] B; test: Inhibition of human recombinant MAOB expressed in BTI-TN-5B1-4 cells at 100 nM before washing by centrifugation-ultrafiltration method; format: cell-based; settings: BTI-TN-5B1-4, human
How it was run: (§1)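 Recombinant hMAO-B was incubated with one concentration of inhibitor in 0.05 M sodium phosphate pH 7.4 for 15 min at 37 °C. One aliquot was kept at 4 °C unwashed. The rest was washed three times by 30 kDa ultrafiltration (9000g, 20 min, 4 °C) and resuspended in buffer.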

[5] = molecular target: T2, Amine oxidase [flavin-containing] B; test: Inhibition of human recombinant MAOB expressed in BTI-TN-5B1-4 cells at 100 nM after repeated washing by centrifugation-ultrafiltration method; format: cell-based; settings: BTI-TN-5B1-4, human; how it was run: as §1
[6] = Inhibition of human monoamine oxidase
[7] = molecular target: T1, Amine oxidase [flavin-containing] A; test: Inhibition of human MAOA
How it was run: (§2)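 Recombinant human MAO-A or -B as microsomes from baculovirus-infected BTI-TN-5B1-4 insect cells, dosed to oxidize 165 pmol p-tyramine/min in controls (A 1.1 µg, B 7.5 µg protein). Preincubated with inhibitor 15 min at 37 °C in 0.05 M sodium phosphate pH 7.4. Started with 1 mM p-tyramine, 200 µM Amplex Red, 1 U/ml HRP (final). Resorufin fluorescence (ex 545/em 590 nm) read over 15 min at 37 °C, background subtracted.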

[8] = molecular target: T2, Amine oxidase [flavin-containing] B; test: Inhibition of human MAOB; how it was run: as §2
[9] = molecular target: T1, Amine oxidase [flavin-containing] A; test: Inhibition of human recombinant MAOA expressed in BTI-TN-5B1-4 cells at 500 uM before washing by centrifugation-ultrafiltration method; format: cell-based; settings: BTI-TN-5B1-4, human
[10] = molecular target: T2, Amine oxidase [flavin-containing] B; test: Inhibition of human recombinant MAOB expressed in BTI-TN-5B1-4 cells at 1 mM by para-tyramine oxidation assay; format: cell-based; settings: bti-tn-5b1-4, 1000 µM

Q: Which “inhibition (INH)” value [1] does the source give for `S=c1cc(-c2ccccc2)oc2ccccc12` here?
A: Not Active

Q: And the inhibition at 100 µM [2]?
A: 40%

Q: For `O=c1cc(-c2ccc(F)cc2)oc2ccccc12`, which inhibition at 100 µM [1] is on record?
A: 40%

Q: And the inhibition at 100 µM [2]?
A: 40%

Q: Which inhibition at 100 µM [1] does the source give for `Cc1ccc(-c2cc(=O)c3ccc(C)cc3o2)cc1` here?
A: 40%

Q: What about the inhibition at 100 µM [2] of the same compound?
A: 40%

Q: With `Fc1ccc2c(=S)cc(-c3ccccc3)oc2c1` as the compound, how does the inhibition at 100 µM [1] read?
A: 40%

Q: And the inhibition at 100 µM [2]?
A: 40%

Q: Which “inhibition (INH)” value [1] does the source give for `Cc1ccc2c(=O)cc(-c3ccc(F)cc3)oc2c1` here?
A: Not Active

Q: And the inhibition at 100 µM [2]?
A: 40%

Q: Which results are given for `COc1ccc(-c2cc(=O)c3ccc(C)cc3o2)cc1`?
A: inhibition at 100 µM [1]: 40%; inhibition at 100 µM [2]: 40%

Q: Which “inhibition (INH)” value [1] does the source give for `COc1ccc(-c2cc(=S)c3ccc(F)cc3o2)cc1` here?
A: Not Active

Q: What about the inhibition at 100 µM [2] of the same compound?
A: 40%

Q: Which results are given for `Cc1ccc2c(=S)cc(-c3ccccc3)oc2c1`?
A: inhibition (INH) [1]: Not Active; inhibition at 100 µM [2]: 40%

Q: Which results are given for `COc1ccc(-c2cc(=S)c3ccc(C)cc3o2)cc1`?
A: inhibition (INH) [1]: Not Active; inhibition at 100 µM [2]: 40%

Q: With `Cc1ccc2c(=S)cc(-c3ccc(F)cc3)oc2c1` as the compound, how does the “inhibition (INH)” value [1] read?
A: Not Active

Q: And the inhibition at 100 µM [2]?
A: 40%

Q: For `Fc1ccc(-c2cc(=S)c3ccccc3o2)cc1`, which “inhibition (INH)” value [1] is on record?
A: Not Active

Q: And the “inhibition (INH)” value [2]?
A: Not Active

Q: What does the source list for `COc1ccc2c(=S)cc(-c3ccccc3)oc2c1`?
A: inhibition (INH) [1]: Not Active; inhibition at 100 µM [2]: 40%

Q: Which “inhibition (INH)” value [1] does the source give for `COc1ccc2c(=S)cc(-c3ccc(F)cc3)oc2c1` here?
A: Not Active

Q: And the inhibition at 100 µM [2]?
A: 40%

Q: Which results are given for `Cc1ccc(C2CC(=O)c3ccccc3O2)cc1` (racemic)?
A: inhibition (INH) [1]: Not Active; IC50 [3]: 2.07 µM; Ratio IC50 (Homo sapiens): > 48

Q: Which results are given for `Cc1ccc2c(c1)OC(c1ccc(F)cc1)CC2=O` (racemic)?
A: inhibition (INH) [1]: Not Active; IC50 [3]: 0.13 µM; Ratio IC50 (Homo sapiens): > 769; inhibition at 0.1 µM [4]: 38.4%; inhibition at 0.1 µM [5]: 36.5%

Q: For `O=C1CC(c2ccc(F)cc2)Oc2ccccc21` (racemic), which “inhibition (INH)” value [1] is on record?
A: Not Active

Q: What about the IC50 [3] of the same compound?
A: 4.41 µM

Q: And the Ratio IC50 (Homo sapiens)?
A: > 23

Q: For `O=C1CC(c2ccccc2)Oc2ccccc21` (racemic) [FLAVANONE], which “inhibition (INH)” value [1] is on record?
A: Not Active

Q: What about the IC50 [3] of the same compound?
A: 2.87 µM

Q: What about the Ratio IC50 (Homo sapiens) of the same compound?
A: > 35

Q: With `COc1ccc(C2CC(=O)c3ccc(OC)cc3O2)cc1` (racemic) [LIQUIRITIGENIN DIMETHYL ETHER] as the compound, how does the “inhibition (INH)” value [1] read?
A: Not Active

Q: What about the IC50 [3] of the same compound?
A: 7.18 µM

Q: What about the Ratio IC50 (Homo sapiens) of the same compound?
A: > 14

Q: With `COc1ccc(-c2cc(=O)c3ccccc3o2)cc1` [4'-METHOXYFLAVONE] as the compound, how does the inhibition at 100 µM [1] read?
A: 40%

Q: What about the IC50 [3] of the same compound?
A: 27.9 µM

Q: What about the Ratio IC50 (Homo sapiens) of the same compound?
A: > 3.6

Q: For `COc1ccc(-c2cc(=O)c3ccc(OC)cc3o2)cc1` [4,7-DIMETHOXYFLAVONE], which “inhibition (INH)” value [1] is on record?
A: Not Active

Q: What about the IC50 [3] of the same compound?
A: 49.7 µM

Q: And the Ratio IC50 (Homo sapiens)?
A: > 2

Q: Which inhibition at 100 µM [1] does the source give for `O=c1cc(-c2ccccc2)oc2cc(F)ccc12` [7-FLUOROFLAVONE] here?
A: 40%

Q: What about the IC50 [3] of the same compound?
A: 12.9 µM

Q: What about the Ratio IC50 (Homo sapiens) of the same compound?
A: > 7.7

Q: For `COc1ccc2c(=O)cc(-c3ccccc3)oc2c1` [7-METHOXYFLAVONE], which “inhibition (INH)” value [1] is on record?
A: Not Active

Q: What about the inhibition at 100 µM [2] of the same compound?
A: 40%

Q: Which “inhibition (INH)” value [1] does the source give for `Cc1ccc2c(=O)cc(-c3ccccc3)oc2c1` [7-METHYLFLAVONE] here?
A: Not Active

Q: And the “inhibition (INH)” value [2]?
A: Not Active

Q: With `O=C1c2c(O)cc(O)cc2O[C@H](c2ccc(O)c(O)c2)[C@H]1O` [(+)-TAXIFOLIN] as the compound, how does the IC50 [6] read?
A: 155 µM

Q: Which results are given for `O=c1cc(-c2ccc(O)cc2)oc2cc(O)cc(O)c12` [APIGENIN]?
A: IC50 [7]: 1.7 µM; IC50 [8]: 12.8 µM

Q: Which IC50 [6] does the source give for `O=C1c2c(O)cc(O)cc2O[C@H](c2ccc(O)cc2)[C@H]1O` [DIHYDROKAEMPFEROL] here?
A: 153 µM

Q: For `COc1c(O)cc2oc(-c3ccc(O)c(O)c3)cc(=O)c2c1O` [EUPAFOLIN], which IC50 [6] is on record?
A: 25 µM

Q: What does the source list for `O=c1cc(-c2ccccc2)oc2ccccc12` [FLAVONE]?
A: inhibition at 100 µM [1]: 40%; inhibition (INH) [2]: Not Active

Q: Which IC50 [6] does the source give for `COc1cc(-c2cc(=O)c3c(O)c(OC)c(O)cc3o2)ccc1O` [JACEOSIDINE] here?
A: 19 µM

Q: For `O=c1cc(-c2ccc(O)c(O)c2)oc2cc(O)cc(O)c12` [LUTEOLIN], which IC50 [7] is on record?
A: 4.9 µM

Q: What about the IC50 [8] of the same compound?
A: 59.7 µM

Q: With `O=C(NCCN1CCOCC1)c1ccc(Cl)cc1` [MOCLOBEMIDE] as the compound, how does the inhibition at 500 µM [9] read?
A: 84.8%

Q: What about the “inhibition (INH)” value [10] of the same compound?
A: Not Active

Q: With `O=c1c(O)c(-c2ccc(O)c(O)c2)oc2cc(O)cc(O)c12` [QUERCETIN] as the compound, how does the IC50 [7] read?
A: 2.8 µM

Q: And the IC50 [8]?
A: 90 µM
